# ChEMBL document CHEMBL4422614 (Eur J Med Chem, 2019)
# Calls of active or inactive are those of the source. No cut-off for these calls is given here.
# Tests used:
# [1] = tested on: Mus musculus; experiment: (§1) Neuroprotection in amyloid beta (25 to 35 residues) induced C57BL/6J mouse model of Alzheimer's disease assessed as reduction in ratio of apoptotic neuron in DG hippocampus region at 4 mg/kg/day, ig administered for 26 consecutive days by hematoxylin and eosin staining-based light microscopic analysis (reference value: 55.8 +/- 7.2%); format: ADME, organism-based; set-up: scale not given: the % may be the effect or the level left; details: in vivo, po
# How it was run: (§2)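 Hippocampal CA1, CA3 and DG neurons were stained with H&E after the Aβ25-35 ICV model and 26-day intragastric dosing. Denatured cell index = denatured cells/total cells, n = 5. Values are mean ± SD, two-way ANOVA versus model.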
# [2] = tested on: Mus musculus; experiment: Cognition enhancement activity in amyloid beta (25 to 35 residues) induced C57BL/6J mouse model of Alzheimer's disease assessed as decrease in escape latancy at 4 mg/kg/day, ig administered for 26 consecutive days by Morris water maze test; format: functional, organism-based
# How it was run: (§3)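 Mice were randomized into 7 groups. All except sham got an ICV injection of Aβ25-35 (3 nmol); sham got the same volume of saline ICV. Dosing was intragastric daily for 26 days, with 0.5% CMC-Na as vehicle for sham and model. Body weight, diarrhea and emesis-like behavior were monitored.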
# [3] = tested on: Mus musculus; experiment: Cognition enhancement activity in amyloid beta (25 to 35 residues) induced C57BL/6J mouse model of Alzheimer's disease assessed as increase in number of virtual platform crossing at 4 mg/kg/day, ig administered for 26 consecutive days by Morris water maze test; format: functional, organism-based; how it was run: as §3
# [4] = in vitro; details: PAMPA
# [5] = tested on: Mus musculus; experiment: as §1, with “CA1” for “DG”, “40.6” for “55.8”, “12.5%)” for “7.2%)”; format: ADME, organism-based; set-up: scale not given: the % may be the effect or the level left; details: in vivo, po; how it was run: as §2
# [6] = Antioxidant activity assessed as trolox equivalent of AAPH-induced radical scavenging activity at 10 to 20 uM preincubated for 10 mins followed by AAPH addition measured every minute for 120 mins by ORAC fluorescein assay; format: functional
# How it was run: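 ORAC values are expressed as trolox equivalents, mean ± SD of three independent experiments.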
# [7] = tested on: Mus musculus; experiment: Cognition enhancement activity in amyloid beta (25 to 35 residues) induced C57BL/6J mouse model of Alzheimer's disease assessed as swimming time in effective region at 4 mg/kg/day, ig administered for 26 consecutive days by Morris water maze test (4.3 +/- 1.3 sec); format: functional; how it was run: as §3
# [8] = tested on: Mus musculus; experiment: Cognition enhancement activity in amyloid beta (25 to 35 residues) induced C57BL/6J mouse model of Alzheimer's disease assessed as swimming speed at 4 mg/kg/day, ig administered for 26 consecutive days by Morris water maze test (reference value: 15.6 +/- 2.4 cm/sec); format: functional; how it was run: as §3
# [9] = tested on: Mus musculus; experiment: Cognition enhancement activity in amyloid beta (25 to 35 residues) induced C57BL/6J mouse model of Alzheimer's disease assessed as swimming path length in virtual platform at 4 mg/kg/day, ig administered for 26 consecutive days by Morris water maze test (10.2 +/- 3.2 cm); format: functional; how it was run: as §3
# [10] = tested on: Mus musculus; experiment: as §1, with “CA3” for “DG”, “80.2” for “55.8”, “8.6%)” for “7.2%)”; format: ADME, organism-based; set-up: scale not given: the % may be the effect or the level left; details: in vivo, po; how it was run: as §2
structure (smiles),measurement,setting,value
O=C(Nc1c(Cl)cncc1Cl)c1ccc(OC(F)F)c(OCC2CC2)c1 [ROFLUMILAST],Activity,[1],25.1%
same,Activity,[2],Active
same,Activity,[3],Active
same,"Papp at 10 h, 100 ug/ml",[4],9.22 ×10⁻⁶ cm/s
same,Activity,[5],16.5%
same,Activity,[6],0.067 equiv
same,Time,[7],5.4 s
same,Activity,[8],14.5 cm/s
same,Activity,[9],16 cm
same,Activity,[10],38.7%
